Measured values taken from ChEMBL document CHEMBL4190289, “Antifungal and Cytotoxic β-Resorcylic Acid Lactones from a Paecilomyces Species” (J Nat Prod, 2017).
Structures can show the parent of a compound that is named as a salt.

What was measured:
A549 = test: Cytotoxicity against human A549 cells after 72 hrs by MTT assay; format: functional, cell-based; conditions: A549, 72 h
Outline: (§1)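 MTT colorimetric readout. DMSO stocks serially diluted in culture medium to final 50, 10, 2, 0.4, 0.08 and 0.016 μM, quadruplicate wells per concentration. Adriamycin as positive control. Inhibition rate computed from treated, control and blank OD. IC50 by nonlinear regression of logistic dose–response curves. Means ± SD of three independent experiments.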

HeLa = test: Cytotoxicity against human HeLa cells after 72 hrs by MTT assay; format: functional, cell-based; outline: as §1
Phytophthora litchii = test: Antifungal activity against Peronophythora litchii after 8 hrs by conidial germination assay; format: functional, organism-based
Outline: (§2)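 Conidia from PDA cultures (P. litchii 7-day-old, F. verticillioides 3-day-old), diluted in half-strength PDB, counted and used immediately. Samples in DMSO as 2-fold series; final 0.625 to 80 μg/mL. Incubated 8 h at 30 °C, 150 rpm. Germination scored microscopically (germ tube ≥1.5× spore diameter), >200 conidia per replicate, triplicate. Thiram positive, DMSO negative control. IC50 from logistic nonlinear regression.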

MCF7 = test: Cytotoxicity against human MCF7 cells after 72 hrs by MTT assay; format: functional, cell-based; conditions: MCF7, 72 h; outline: as §1
Fusarium verticillioides = test: Antifungal activity against Fusarium verticillioides after 8 hrs by conidial germination assay; format: functional, organism-based; outline: as §2

| SMILES | IC50 (Phytophthora litchii) | IC50 (Fusarium verticillioides) | IC50 (A549) | IC50 (HeLa) | IC50 (MCF7) |
| --- | --- | --- | --- | --- | --- |
| C[C@@H]1C/C=C/CCCCC(=O)Cc2cc(O)cc(O)c2C(=O)O1 [MONOCILLIN IV] | 33.6 µM | > 100 µM | > 10 µM | > 10 µM | 3.6 µM |
| COc1cc(O)c2c(c1)[C@H]1O[C@@H]1C[C@H](O)[C@H](O)C(=O)/C=C\C[C@H](C)OC2=O [HYPOTHEMYCIN] | 1.9 µM | 1.1 µM | 1 µM | 1 µM | 3.3 µM |
| COc1cc(O)c2c(c1)[C@H]1O[C@@H]1CC1=C(O)C(=O)C[C@H]1C[C@H](C)OC2=O | > 100 µM | > 100 µM | > 10 µM | > 10 µM | > 10 µM |
| CN(C)C(=S)SSC(=S)N(C)C [THIRAM] | 4.6 µM | 1.7 µM | – | – | – |
| COc1cccc2c1C(=O)c1c(O)c3c(c(O)c1C2=O)C[C@@](O)(C(=O)CO)C[C@@H]3O[C@H]1C[C@H](N)[C@H](O)[C@H](C)O1 [DOXORUBICIN HYDROCHLORIDE] | – | – | 0.1 µM | 0.3 µM | – |
| C[C@H]1C/C=C/CC(=O)CC/C=C/c2cc(O)cc(O)c2C(=O)O1 | > 100 µM | > 100 µM | 3.9 µM | 3.6 µM | 6.9 µM |
| C[C@@H]1C[C@H]2O[C@@H]2/C=C\C=C\C(=O)Cc2c(Cl)c(O)cc(O)c2C(=O)O1 [RADICICOL] | 1.4 µM | 8 µM | 0.1 µM | 0.1 µM | 0.4 µM |
| COc1cc(O)c2c(c1)[C@H]1O[C@@H]1CC1=C(O)C(=O)C[C@@H]1C[C@H](C)OC2=O | > 100 µM | > 100 µM | > 10 µM | > 10 µM | > 10 µM |

Continued, in another order:

| IC50 (Phytophthora litchii) | IC50 (Fusarium verticillioides) | SMILES | IC50 (A549) | IC50 (HeLa) | IC50 (MCF7) |
| --- | --- | --- | --- | --- | --- |
| 19.3 µM | > 100 µM | CO[C@@H]1CC/C=C/C[C@@H](C)OC(=O)c2c(O)cc(O)cc2CC(=O)C1 | > 10 µM | > 10 µM | > 10 µM |
| > 100 µM | > 100 µM | C[C@@H]1C/C=C/CC[C@@H](O)CC(=O)Cc2cc(O)cc(O)c2C(=O)O1 | > 10 µM | > 10 µM | > 10 µM |
| 7.9 µM | > 100 µM | C[C@@H]1C[C@H]2O[C@@H]2/C=C\C=C\C(=O)Cc2cc(O)cc(O)c2C(=O)O1 [MONOCILLIN I] | 2.6 µM | 2.7 µM | 8.1 µM |
| 9.2 µM | > 100 µM | C[C@@H]1C/C=C/CC/C=C\C(=O)Cc2cc(O)cc(O)c2C(=O)O1 | 4.1 µM | 3.6 µM | 1.7 µM |
| 12 µM | > 100 µM | C[C@@H]1C[C@H]2O[C@@H]2CC/C=C/C(=O)Cc2cc(O)cc(O)c2C(=O)O1 [MONOCILLIN III] | 2.1 µM | 3.4 µM | > 10 µM |
| > 100 µM | > 100 µM | C[C@@H]1Cc2ccccc2C(=O)Cc2cc(O)cc(O)c2C(=O)O1 | > 10 µM | > 10 µM | > 10 µM |
| 9.8 µM | > 100 µM | C[C@@H]1C/C=C/CC/C=C/C(=O)Cc2cc(O)cc(O)c2C(=O)O1 | 1.7 µM | 2.7 µM | 4.1 µM |
| 41 µM | > 100 µM | C[C@@H]1C[C@H]2C=CC[C@H](CC(=O)Cc3cc(O)cc(O)c3C(=O)O1)O2 | 4.1 µM | 3.9 µM | 4.9 µM |
